Laboratory results reported in ChEMBL document CHEMBL5244249, “Discovery of tofacitinib derivatives as orally active antitumor agents based on the scaffold hybridization strategy” (Eur J Med Chem, 2020).
The source made the active and inactive calls. The calls are words filed in the database; no cut-off is given here.

Assays:
MGC-803 [1] = experiment: Antiproliferative activity against human MGC-803 cells assessed as inhibition of cell growth incubated for 72 hrs by MTT assay; format: functional, cell-based; conditions: MGC-803, 72 h
In short: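 Antiproliferative screen in gastric cancer lines MGC-803, HGC-27 and BGC-823 by MTT assay; IC50 reported as mean ± SD.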

MGC-803 [2] = experiment: Induction of apoptosis in human MGC-803 cells assessed as cell rounding up at 5 to 10 uM incubated for 24 hrs by Hoechst 33342 staining based fluorescence microscopic analysis; format: functional; conditions: dose 5-10 µM
In short: (§1)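 MGC-803 cells exposed to 0, 5, 7.5 or 10 μM; cell morphology imaged and nuclear morphology examined by staining. Mean ± SD, three independent experiments.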

MGC-803 [3] = experiment: Induction of apoptosis in human MGC-803 cells assessed as cell debris at 5 to 10 uM incubated for 24 hrs by Hoechst 33342 staining based fluorescence microscopic analysis; format: functional; conditions: dose 5-10 µM; in short: as §1
MGC-803 [4] = experiment: Induction of apoptosis in human MGC-803 cells assessed as early apoptotic cells at 5 uM incubated for 24 hrs by Annexin V-FITC/PI staining based flow cytometric analysis (reference value: 3.9 %); format: functional
MGC-803 [5] = experiment: Induction of apoptosis in human MGC-803 cells assessed as late apoptotic cells at 7.5 uM incubated for 24 hrs by Annexin V-FITC/PI staining based flow cytometric analysis (reference value: 3.8 %); format: functional
MGC-803 [6] = experiment: Induction of apoptosis in human MGC-803 cells assessed as viable cells at 10 uM incubated for 24 hrs by Annexin V-FITC/PI staining based flow cytometric analysis (reference value: 90.3 %); format: functional; conditions: read-out: Activity
MGC-803 [7] = experiment: Induction of apoptosis in human MGC-803 cells assessed as early apoptotic cells at 10 uM incubated for 24 hrs by Annexin V-FITC/PI staining based flow cytometric analysis (reference value: 3.9 %); format: functional
MGC-803 [8] = experiment: Induction of apoptosis in human MGC-803 cells assessed as late apoptotic cells at 5 uM incubated for 48 hrs by Annexin V-FITC/PI staining based flow cytometric analysis (reference value: 0.5 %); format: functional
MGC-803 [9] = experiment: Induction of apoptosis in human MGC-803 cells assessed as viable cells at 7.5 uM incubated for 48 hrs by Annexin V-FITC/PI staining based flow cytometric analysis (reference value: 96.7 %); format: functional; conditions: read-out: Activity
MGC-803 [10] = experiment: Induction of apoptosis in human MGC-803 cells assessed as necrotic cells at 7.5 uM incubated for 48 hrs by Annexin V-FITC/PI staining based flow cytometric analysis (reference value: 0.3 %); format: functional
MGC-803 [11] = experiment: Cell cycle arrest in human MGC-803 cells assessed as G0/G1 phase cells at 5 uM incubated for 24 hrs by RNase/PI staining based flow cytometric analysis (reference value: 54.99%); format: functional
MGC-803 [12] = experiment: Cell cycle arrest in human MGC-803 cells assessed as S phase cells at 5 uM incubated for 24 hrs by RNase/PI staining based flow cytometric analysis (reference value: 27.1%); format: functional
MGC-803 [13] = experiment: Cell cycle arrest in human MGC-803 cells assessed as G2/M phase cells at 5 uM incubated for 24 hrs by RNase/PI staining based flow cytometric analysis (reference value: 15.11%); format: functional
MGC-803 [14] = experiment: Cell cycle arrest in human MGC-803 cells assessed as S phase cells at 7.5 uM incubated for 24 hrs by RNase/PI staining based flow cytometric analysis (reference value: 27.1%); format: functional
MGC-803 [15] = experiment: Cell cycle arrest in human MGC-803 cells assessed as G2/M phase cells at 7.5 uM incubated for 24 hrs by RNase/PI staining based flow cytometric analysis (reference value: 15.11%); format: functional
MGC-803 [16] = experiment: Cell cycle arrest in human MGC-803 cells assessed as G0/G1 phase cells at 10 uM incubated for 24 hrs by RNase/PI staining based flow cytometric analysis (reference value: 54.99%); format: functional
MGC-803 [17] = experiment: Induction of mitochondrial dysfunction in human MGC-803 cells assessed as increase in green fluorescence intensity at 7.5 uM incubated for 24 hrs by JC-1 staining based fluorescence microscopic analysis (reference value: 9.9%); format: functional
MGC-803 [18] = experiment: Induction of mitochondrial dysfunction in human MGC-803 cells assessed as increase in ratio of green to red fluorescence intensity incubated for 24 hrs by JC-1 staining based fluorescence microscopic analysis; format: functional, cell-based; conditions: dose 5-10 µM
MGC-803 [19] = experiment: Induction of mitochondrial dysfunction in human MGC-803 cells assessed as increase in ratio of green to red fluorescence intensity at 10 uM incubated for 24 hrs by JC-1 staining based fluorescence microscopic analysis; format: functional
MGC-803 [20] = experiment: Induction of mitochondrial dysfunction in human MGC-803 cells assessed as upregulation of cleaved caspase-9 expression at 5 to 10 uM incubated for 24 hrs by Western blot analysis; format: functional, cell-based; conditions: dose 5-10 µM
In short: (§2)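 Western blot of caspase 9, 3, 7, PARP and γH2A.X in MGC-803 lysates after 24 h exposure to 5, 7.5 or 10 μM; band quantitation; mean ± SD from three independent experiments.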

MGC-803 [21] = experiment: Induction of mitochondrial dysfunction in human MGC-803 cells assessed as upregulation of cleaved caspase-7 expression at 5 to 10 uM incubated for 24 hrs by Western blot analysis; format: functional, cell-based; conditions: dose 5-10 µM; in short: as §2
MGC-803 [22] = experiment: Induction of mitochondrial dysfunction in human MGC-803 cells assessed as downregulation of procaspase-9 expression at 5 to 10 uM incubated for 24 hrs by Western blot analysis; format: functional, cell-based; conditions: dose 5-10 µM; in short: as §2
[23] = Activation of MAPK pathway in human MGC-803 cells assessed as change in phosphorylated Erk5 expression at 5 to 10 uM incubated for 24 hrs by Western blot analysis; format: cell-based; conditions: dose 5-10 µM
[24] = Activation of MAPK pathway in human MGC-803 cells assessed as increase in phosphorylated JNK expression at 5 to 10 uM incubated for 24 hrs by Western blot analysis; format: cell-based; conditions: filed as activator, dose 5-10 µM
[25] = Toxicity in SCID mouse xenografted with human MGC-803 cells assessed as effect on general health at 12.5 to 25 mg/kg, IG administered for 21 days; format: organism-based; conditions: in vivo, po, 504 h, dose 12.5-25 mg/kg, time 21 day
In short: (§3)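 SCID mice bearing subcutaneous MGC-803 xenografts (right side) dosed with 12.5 or 25 mg/kg over 21 days, 0.5% CMC-Na vehicle as control; body weight and tumor size monitored periodically; major organs examined histopathologically at end; means ± SD.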

MGC-803 [26] = experiment: Antitumor activity against human MGC-803 cells xenografted in SCID mouse assessed as decrease in average tumor volume at 12.5 to 25 mg/kg, IG administered for 21 days; format: functional, organism-based; conditions: dose 12.5-25 mg/kg, time 21.0 day
In short: (§4)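 MGC-803 cells implanted subcutaneously on the right side of SCID mice; dosed at 12.5 or 25 mg/kg in 0.5% CMC-Na (vehicle control) for 21 days. Body weight and tumor size recorded periodically; tumors excised and weighed at end. Means ± SD.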

MGC-803 [27] = experiment: Antitumor activity against human MGC-803 cells xenografted in SCID mouse assessed as decrease in average tumor weight at 12.5 mg/kg, IG administered for 21 days relative to control; format: functional; design: scale not given: the % may be the effect or the level left; conditions: time 21 day; in short: as §4
[28] = Toxicity in SCID mouse xenografted with human MGC-803 cells assessed as effect on liver at 12.5 to 25 mg/kg, IG administered for 21 days by H&E staining based histopathological analysis; format: organism-based; conditions: in vivo, po, 504 h, dose 12.5-25 mg/kg, time 21 day; in short: as §3

- IC50 (MGC-803 [1]): 2680 nM
Compound: Cc1cc(N2CC[C@@H](C)[C@@H](N(C)c3ncnc4[nH]ccc34)C2)n2nc(SCc3ccc(C(F)(F)F)cc3)nc2n1
- Activity (MGC-803 [2]): Active
- Activity (MGC-803 [3]): Active
- Activity (MGC-803 [4]): 5.5%
- Activity (MGC-803 [5]): 15.8%
- viability at 10 µM (MGC-803 [6]): 57.1%
- Activity (MGC-803 [7]): 12.7%
- Activity (MGC-803 [8]): 17.2%
- viability at 7.5 µM (MGC-803 [9]): 22.1%
- Activity (MGC-803 [10]): 1.6%
- Activity (MGC-803 [11]): 56.93%
- Activity (MGC-803 [12]): 30.04%
- Activity (MGC-803 [13]): 10.78%
- Activity (MGC-803 [14]): 29.36%
- Activity (MGC-803 [15]): 12.24%
- Activity (MGC-803 [16]): 56.74%
- Activity (MGC-803 [17]): 39.1%
- Activity (MGC-803 [18]): Dose-Dependent Effect
- Ratio (MGC-803 [19]): <=8.73
- Activity (MGC-803 [20]): Active
- Activity (MGC-803 [21]): Active
- Activity (MGC-803 [22]): Active
- Activity [23]: inactive
- Activity [24]: Active
- Activity [25]: Non-Toxic
- Activity (MGC-803 [26]): Active
- Activity (MGC-803 [27]): 56.8%
- Activity [28]: Non-Toxic
